Converted amounts (≈) assume the structure as drawn.
Columns and labels:
B2 bradykinin receptor [1] = target: T1, B2 bradykinin receptor (Rattus norvegicus, UniProt P25023); assay: Inhibition of specific binding of [3H]-BK (1 nM) to rat Bradykinin receptor B2 by 50% in NG108-15 cell membranes; set-up: species or system Membrane
T1 sequence (P25023 whole entry): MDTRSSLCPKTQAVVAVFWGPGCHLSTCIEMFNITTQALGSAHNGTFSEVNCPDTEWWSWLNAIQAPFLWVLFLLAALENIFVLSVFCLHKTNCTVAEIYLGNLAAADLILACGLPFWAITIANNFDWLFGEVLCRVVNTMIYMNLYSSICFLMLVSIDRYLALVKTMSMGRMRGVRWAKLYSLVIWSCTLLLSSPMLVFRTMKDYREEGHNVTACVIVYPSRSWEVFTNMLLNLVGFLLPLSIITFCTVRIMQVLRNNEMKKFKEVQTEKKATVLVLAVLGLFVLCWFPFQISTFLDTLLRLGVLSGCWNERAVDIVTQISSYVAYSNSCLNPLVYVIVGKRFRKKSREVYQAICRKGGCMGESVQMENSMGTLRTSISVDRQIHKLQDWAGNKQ
How it was run: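 NG108-15 cell membranes (rodent B2) were diluted to about 0.3 mg/mL protein in 25 mM potassium phosphate pH 6.5 with 1 mM EGTA, 0.1 mM bacitracin, chymostatin and BSA. [3H]BK was 1 nM and nonspecific binding was set with 10 µM BK. Incubation was 60 min at 4 °C, followed by PEI-soaked GF/B filtration, a cold phosphate pH 6.5 wash and scintillation counting. Ki was derived from IC50 (Cheng–Prusoff). Data are mean ± SEM of ≥3 experiments in triplicate.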

B2 bradykinin receptor [2] = target: T2, B2 bradykinin receptor (Homo sapiens, UniProt P30411); assay: Displacement of [3H]BK (1 nM) from human Bradykinin receptor B2 expressed in Cos-7 cells; format: cell-based
T2 sequence (P30411 whole entry): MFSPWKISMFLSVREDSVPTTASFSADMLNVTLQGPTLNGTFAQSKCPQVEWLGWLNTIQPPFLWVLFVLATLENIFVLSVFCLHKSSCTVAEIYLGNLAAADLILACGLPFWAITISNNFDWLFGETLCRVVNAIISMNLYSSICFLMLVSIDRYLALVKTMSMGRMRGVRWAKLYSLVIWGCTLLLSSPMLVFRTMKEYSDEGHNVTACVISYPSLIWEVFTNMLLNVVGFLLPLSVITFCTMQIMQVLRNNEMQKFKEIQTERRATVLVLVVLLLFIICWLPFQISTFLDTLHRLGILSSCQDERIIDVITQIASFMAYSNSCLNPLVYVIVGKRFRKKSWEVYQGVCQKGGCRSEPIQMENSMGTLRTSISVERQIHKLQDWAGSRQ
How it was run: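 [3H]BK was 1 nM and nonspecific binding was set with 10 µM BK. Incubation was 60 min at 4 °C, then GF/B filtration, a cold 50 mM Tris pH 7.4 wash and counting. Ki was derived from IC50 (Cheng–Prusoff). Data are mean ± SEM of ≥3 triplicate experiments.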

[3] = Solubility at pH 7.4; format: physicochemical; settings: buffer
Rattus norvegicus [4] = species: Rattus norvegicus; assay: Reversal of FCAT-induced mechanical […] in rats; format: functional
How it was run: (§1)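 Female Sprague-Dawley rats (100-120 g) under light enflurane received 100 µL FCA into one knee. Three to six days later, each hind paw was placed on a pressure transducer with the uninjected leg bearing 100 g, and the load tolerated by the injected leg was read half-hourly. Compounds were given after three control readings. The response was expressed as % maximal reversal (100% = equal load on both legs).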

B2 bradykinin receptor [5] = target: T1, B2 bradykinin receptor; assay: Inhibition of Bradykinin receptor B2-mediated contractions of rat uterus smooth muscle; format: functional, tissue-based
Rattus norvegicus [6] = species: Rattus norvegicus; assay: Reversal of turpentine-induced mechanical […] in rats; format: functional
How it was run: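 Rats received an intraplantar injection of 50 µL turpentine/paraffin (1:1) into the left hind paw. Three days later, compound or vehicle was given orally or iv, and the paw withdrawal threshold (mean of two readings) was taken 1 h later. ED50 was the dose giving 50% of maximum reversal. Efficacy was the maximum reversal as % of the pre-turpentine threshold.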

B2 bradykinin receptor [7] = target: T2, B2 bradykinin receptor; assay: Antagonism of the [Ca2+] efflux actions of the human Bradykinin receptor B2 (WI38 fibroblasts); format: functional
B2 bradykinin receptor [8] = target: T1, B2 bradykinin receptor; assay: Inhibition of increase in [Ca2+] efflux from NG108-15 cells caused by activation of rat Bradykinin receptor B2; format: functional, cell-based
B2 bradykinin receptor [9] = target: T2, B2 bradykinin receptor; assay: Antagonism of the [Ca2+] efflux actions of the human Bradykinin receptor B2 (SK-N-SH neuroblastoma); format: functional
B2 bradykinin receptor [10] = target: T2, B2 bradykinin receptor; assay: Antagonism of the [Ca2+] efflux actions of human Bradykinin receptor B2 (SK-N-SH neuroblastoma); format: functional
B2 bradykinin receptor [11] = target: T2, B2 bradykinin receptor; assay: Antagonism of the [Ca2+] efflux actions of human Bradykinin receptor B2 (WI38 fibroblasts); format: functional
Rattus norvegicus [12] = species: Rattus norvegicus; assay: Duration of action (excess) in FCAT-induced mechanical […] in rats; format: functional
Rattus norvegicus [13] = species: Rattus norvegicus; assay: Oral efficacy against FCAT-induced mechanical […] in rats; format: functional; how it was run: as §1

CN(C)CCCN(C)CCNC(=O)[C@@H]1CCCN1S(=O)(=O)c1ccc(N/N=C(\S)NC(c2ccccc2)c2ccccc2)c([N+](=O)[O-])c1 showed a Ki (B2 bradykinin receptor [1]) of 0.023 nM and a Ki (B2 bradykinin receptor [2]) of 119 nM.
Compound CN(C)CCCN(C)CCCNC(=O)[C@@H]1CCCN1S(=O)(=O)c1ccc(N/N=C(\S)NC(c2ccccc2)c2ccccc2)c([N+](=O)[O-])c1 has a Ki (B2 bradykinin receptor [1]) of 0.31 nM and a Ki (B2 bradykinin receptor [2]) of 95 nM.
For CN(C)CCN(C)CCNC(=O)[C@@H]1CCCN1S(=O)(=O)c1ccc(NNC(=O)NC(c2ccccc2)c2ccccc2)c(Cl)c1, the Ki (B2 bradykinin receptor [1]) was 7.3 nM.
CN(C)CCN(C)CCNC(=O)[C@@H]1CCCN1S(=O)(=O)c1ccc(N/N=C(\S)NC(c2ccccc2Cl)c2ccccc2Cl)c([N+](=O)[O-])c1 gave a Ki (B2 bradykinin receptor [1]) of 5.46 nM and a Ki (B2 bradykinin receptor [2]) of 34.1 nM.
For CN(C)CCN(C)CCNC(=O)[C@@H]1CCCN1S(=O)(=O)c1ccc(NNC(=S)NC2c3ccccc3CCc3ccccc32)c([N+](=O)[O-])c1, the Ki (B2 bradykinin receptor [1]) was 14.5 nM and the Ki (B2 bradykinin receptor [2]) was 4.67 nM.
With CN(C)CCCN(C)CCNC(=O)[C@@H]1CCCN1S(=O)(=O)c1ccc(N/N=C(\S)NC2c3ccccc3-c3ccccc32)c([N+](=O)[O-])c1 the Ki (B2 bradykinin receptor [2]) was 645 nM.
CN(C)CCCN(C)CCNC(=O)c1cccn1S(=O)(=O)c1ccc(NNC(=O)NC2c3ccccc3CCc3ccccc32)c(Cl)c1 showed a Ki (B2 bradykinin receptor [2]) of 253 nM.
For CN(C)CCCN(C)CCNC(=O)c1cccn1S(=O)(=O)c1ccc(NNC(=O)NC2c3ccccc3CCc3ccccc32)c([N+](=O)[O-])c1, the solubility [3] was 400 µg/mL (≈ 569 µM), the ED50 (Rattus norvegicus [4]) was 0.027 µmol/kg and the Ki (B2 bradykinin receptor [1]) was 176 nM. For the same compound, the IC50 (B2 bradykinin receptor [5]) was 1.9 nM, the ED50 (Rattus norvegicus [6]) was 0.32 µmol/kg and the IC50 (B2 bradykinin receptor [7]) was 55 nM. For the same compound, the IC50 (B2 bradykinin receptor [8]) was 141 nM, the Ki (B2 bradykinin receptor [2]) was 2.79 nM and the IC50 (B2 bradykinin receptor [9]) was 12 nM.
In the case of CN(C)CCN(C)CCNC(=O)c1cccn1S(=O)(=O)c1ccc(N/N=C(\S)NC2c3ccccc3CCc3ccccc32)c([N+](=O)[O-])c1, the Ki (B2 bradykinin receptor [1]) is reported as 64.5 nM and the Ki (B2 bradykinin receptor [2]) is reported as 1.47 nM.
CN(C)CCCN(C)CCNC(=O)[C@@H]1CCCN1S(=O)(=O)c1ccc(NNC(=O)NC2c3ccccc3CCc3ccccc32)c([N+](=O)[O-])c1 showed an ED50 (Rattus norvegicus [4]) of 0.043 µmol/kg, a Ki (B2 bradykinin receptor [1]) of 10.7 nM and an IC50 (B2 bradykinin receptor [5]) of 2.4 nM. For the same compound, the ED50 (Rattus norvegicus [6]) was 0.11 µmol/kg, the IC50 (B2 bradykinin receptor [10]) was 91 nM and the IC50 (B2 bradykinin receptor [8]) was 105 nM. It also gave an IC50 (B2 bradykinin receptor [11]) of 17 nM and a Ki (B2 bradykinin receptor [2]) of 0.79 nM.
CN(C)CCN(C)CCNC(=O)c1cccn1S(=O)(=O)c1ccc(NNC(=S)NC(c2ccccc2)c2ccccc2)c([N+](=O)[O-])c1 gave a Ki (B2 bradykinin receptor [2]) of 237 nM.
With CN(C)CCN(C)CCNC(=O)[C@@H]1CCCN1S(=O)(=O)c1ccc(NNC(=S)NC(c2ccccc2)c2ccccc2)c([N+](=O)[O-])c1 the Time (Rattus norvegicus [12]) was 4 h, the ED50 (Rattus norvegicus [13]) was 0.84 µmol/kg and the Ki (B2 bradykinin receptor [2]) was 772 nM.
Work on CN(C)CCN(C)CCNC(=O)[C@H]1CCCN1S(=O)(=O)c1ccc(NNC(=S)NC(c2ccccc2)c2ccccc2)c([N+](=O)[O-])c1 yielded a Ki (B2 bradykinin receptor [2]) of 1430 nM.

Source: ChEMBL document CHEMBL1135416, “Nonpeptide bradykinin B2 receptor antagonists: conversion of rodent-selective bradyzide analogues into potent, orally-active human bradykinin B2 receptor antagonists” (J Med Chem, 2002)
